According to ChEMBL document CHEMBL4270642, “Boronic ester-linked macrocyclic lipopeptides as serine protease inhibitors targeting Escherichia coli type I signal peptidase” (Eur J Med Chem, 2018):
Converted amounts (≈) assume the structure as drawn. Square brackets hold non-standard residues; d marks the D form. Peptide text beside a SMILES is read from it. * marks the point of attachment. Benzoyl(4-(4-hexylphenyl)) = CCCCCCc1ccc(-c2ccc(C(=O)*)cc2)cc1; X1 = C[C@H](N*)B1OC2C[C@@H]3C[C@@H](C3(C)C)[C@]2(C)O1; Orn = NCCC[C@H](N)C(=O)O

Experiments:
[1] = Hemolytic activity in human RBC at 100 uM after 45 mins by spectrophotometric method relative to control; format: ADME, cell-based, Erythrocyte; details: red blood cells (erythrocytes), read-out: Activity
How it was run: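 Heparinized human blood; red cells washed three times in Tyrode buffer pH 7.4. Compound at 100 µM final with 1% DMSO and 50% RBC, shaken (250 rpm) 45 min at 37 °C. Cells pelleted (1000 × g, 10 min); supernatant haemoglobin at 540 nm. Percent lysis relative to buffer-only and 2% Triton X-100 controls.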

Signal peptidase I = Signal peptidase I (Escherichia coli K-12, UniProt P00803); assay: Inhibition of Escherichia coli type 1 signal peptidase lepB preincubated for 10 mins followed by Dabcyl-VGGTATAYGAFSRPGLE-(EDANS)-OH substrate addition measured after 2 hrs by FRET based assay
How it was run: (§1)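 EcLepB (about 50 nM estimated) preincubated 10 min with compound. Reaction started with Dabcyl/EDANS FRET peptide at 8 µM final (Km 20 µM). Fluorescence followed continuously at 535 nm, 22 °C, for 2 h. Cleavage rates plotted against inhibitor concentration; IC50 from non-linear regression of sigmoidal dose-response curves.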

Escherichia coli [2] = assay: Antibacterial activity against Escherichia coli ATCC 25922 after 16 to 20 hrs by broth microdilution method; format: functional
How it was run: (§2)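 Broth microdilution in cation-adjusted Mueller-Hinton II per EUCAST/CLSI; two-fold compound series 64 down to 0.25 µg/mL final. Inoculum from fresh colonies (non-selective agar, 18-24 h, 35 ± 2 °C), adjusted to 0.5 McFarland, diluted to about 5 × 10^5 CFU/mL final. Static incubation 16-20 h at 35 ± 2 °C; MIC read visually as complete growth inhibition against medium-only wells.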

Escherichia coli [3] = assay: Antibacterial activity against tolC deficient Escherichia coli CH3130 after 16 to 20 hrs by broth microdilution method; format: functional; how it was run: as §2
Escherichia coli [4] = assay: Antibacterial activity against Escherichia coli D22 CGSG 5163 harboring Ips mutant after 16 to 20 hrs by broth microdilution method; format: functional
How it was run: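 Broth microdilution in cation-adjusted Mueller-Hinton II broth, following EUCAST and CLSI guidelines. Two-fold series at final concentrations 64 down to 0.25 µg/mL, with medium-only and growth controls. Inoculum from fresh colonies (18-24 h, 35 °C ± 2 °C) adjusted to 0.5 McFarland, final ≈5 × 10^5 CFU/mL. Plates incubated unshaken 16-20 h at 35 °C ± 2 °C. MIC read visually as complete inhibition of growth.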

Pseudomonas aeruginosa [5] = assay: Antibacterial activity against Pseudomonas aeruginosa PAO1 after 16 to 20 hrs by broth microdilution method; format: functional; how it was run: as §2
Pseudomonas aeruginosa [6] = assay: Antibacterial activity against efflux defective Pseudomonas aeruginosa PAO750 after 16 to 20 hrs by broth microdilution method; format: functional; how it was run: as §2
Klebsiella pneumoniae = assay: Antibacterial activity against Klebsiella pneumoniae ATCC 13883 after 16 to 20 hrs by broth microdilution method; format: functional; how it was run: as §2
HepG2 = assay: Cytotoxicity against human HepG2 cells after 72 hrs by FMSA; format: cell-based; details: HepG2, 72 h
How it was run: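 HepG2 (ATCC) grown in EMEM with 10% FBS, pen/strep, 2 mM L-glutamine, used up to 20 passages. Seeded at 1000 cells/well, cultured overnight, then dosed acoustically from DMSO stocks. Eight two-fold dilutions in duplicate from top 64 or 32 µM; 72 h at 37 °C, 5% CO2. Fluorescein diacetate hydrolysis read at ex 485/em 530 nm; IC50 by non-linear regression.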

Acinetobacter baumannii = assay: Antibacterial activity against Acinetobacter baumannii ATCC 19606 after 16 to 20 hrs by broth microdilution method; format: functional; details: ATCC 19606 = CIP 70.34 = JCM 6841; how it was run: as §2
Staphylococcus aureus = assay: Antibacterial activity against Staphylococcus aureus ATCC 29213 after 16 to 20 hrs by broth microdilution method; format: functional; how it was run: as §2
[7] = molecular target: Signal peptidase I (Escherichia coli K-12) (UniProt P00803); assay: Inhibition of Escherichia coli type 1 signal peptidase lepB assessed as residual activity at 10 uM preincubated for 10 mins followed by Dabcyl-VGGTATAYGAFSRPGLE-(EDANS)-OH substrate addition measured after 2 hrs by FRET based assay (reference value: 100%); how it was run: as §1
[8] = molecular target: Signal peptidase I (Escherichia coli K-12) (UniProt P00803); assay: Inhibition of Escherichia coli type 1 signal peptidase lepB assessed as residual activity at 5 uM preincubated for 10 mins followed by Dabcyl-VGGTATAYGAFSRPGLE-(EDANS)-OH substrate addition measured after 2 hrs by FRET based assay (reference value: 100%); how it was run: as §1
[9] = molecular target: Signal peptidase I (Escherichia coli K-12) (UniProt P00803); assay: Inhibition of Escherichia coli type 1 signal peptidase lepB assessed as residual activity at 2.5 uM preincubated for 10 mins followed by Dabcyl-VGGTATAYGAFSRPGLE-(EDANS)-OH substrate addition measured after 2 hrs by FRET based assay (reference value: 100%); how it was run: as §1
[10] = molecular target: Signal peptidase I (Escherichia coli K-12) (UniProt P00803); assay: Inhibition of Escherichia coli type 1 signal peptidase lepB assessed as residual activity at 1.25 uM preincubated for 10 mins followed by Dabcyl-VGGTATAYGAFSRPGLE-(EDANS)-OH substrate addition measured after 2 hrs by FRET based assay (reference value: 100%); how it was run: as §1
[11] = molecular target: Signal peptidase I (Escherichia coli K-12) (UniProt P00803); assay: Inhibition of Escherichia coli type 1 signal peptidase lepB assessed as residual activity at 0.625 uM preincubated for 10 mins followed by Dabcyl-VGGTATAYGAFSRPGLE-(EDANS)-OH substrate addition measured after 2 hrs by FRET based assay (reference value: 100%); how it was run: as §1
[12] = molecular target: Signal peptidase I (Escherichia coli K-12) (UniProt P00803); assay: Inhibition of Escherichia coli type 1 signal peptidase lepB assessed as residual activity at 0.3125 uM preincubated for 10 mins followed by Dabcyl-VGGTATAYGAFSRPGLE-(EDANS)-OH substrate addition measured after 2 hrs by FRET based assay (reference value: 100%); how it was run: as §1
[13] = molecular target: Signal peptidase I (Escherichia coli K-12) (UniProt P00803); assay: Inhibition of Escherichia coli type 1 signal peptidase lepB assessed as residual activity at 0.1563 uM preincubated for 10 mins followed by Dabcyl-VGGTATAYGAFSRPGLE-(EDANS)-OH substrate addition measured after 2 hrs by FRET based assay (reference value: 100%); how it was run: as §1
[14] = molecular target: Signal peptidase I (Escherichia coli K-12) (UniProt P00803); assay: Inhibition of Escherichia coli type 1 signal peptidase lepB assessed as residual activity at 0.0781 uM preincubated for 10 mins followed by Dabcyl-VGGTATAYGAFSRPGLE-(EDANS)-OH substrate addition measured after 2 hrs by FRET based assay (reference value: 100%); how it was run: as §1
[15] = molecular target: Signal peptidase I (Escherichia coli K-12) (UniProt P00803); assay: Inhibition of Escherichia coli type 1 signal peptidase lepB assessed as residual activity at 0.0391 uM preincubated for 10 mins followed by Dabcyl-VGGTATAYGAFSRPGLE-(EDANS)-OH substrate addition measured after 2 hrs by FRET based assay (reference value: 100%); how it was run: as §1
[16] = molecular target: Signal peptidase I (Escherichia coli K-12) (UniProt P00803); assay: Inhibition of Escherichia coli type 1 signal peptidase lepB assessed as residual activity at 0.0195 uM preincubated for 10 mins followed by Dabcyl-VGGTATAYGAFSRPGLE-(EDANS)-OH substrate addition measured after 2 hrs by FRET based assay (reference value: 100%); how it was run: as §1
[17] = molecular target: Signal peptidase I (Escherichia coli K-12) (UniProt P00803); assay: Inhibition of Escherichia coli type 1 signal peptidase lepB assessed as residual activity at 0.0098 uM preincubated for 10 mins followed by Dabcyl-VGGTATAYGAFSRPGLE-(EDANS)-OH substrate addition measured after 2 hrs by FRET based assay (reference value: 100%); how it was run: as §1
[18] = molecular target: Signal peptidase I (Escherichia coli K-12) (UniProt P00803); assay: Inhibition of Escherichia coli type 1 signal peptidase lepB assessed as residual activity at 0.0049 uM preincubated for 10 mins followed by Dabcyl-VGGTATAYGAFSRPGLE-(EDANS)-OH substrate addition measured after 2 hrs by FRET based assay (reference value: 100%); how it was run: as §1
[19] = molecular target: Signal peptidase I (Escherichia coli K-12) (UniProt P00803); assay: Inhibition of Escherichia coli type 1 signal peptidase lepB assessed as residual activity at 0.0024 uM preincubated for 10 mins followed by Dabcyl-VGGTATAYGAFSRPGLE-(EDANS)-OH substrate addition measured after 2 hrs by FRET based assay (reference value: 100%); how it was run: as §1
[20] = molecular target: Signal peptidase I (Escherichia coli K-12) (UniProt P00803); assay: Inhibition of Escherichia coli type 1 signal peptidase lepB assessed as residual activity at 0.0012 uM preincubated for 10 mins followed by Dabcyl-VGGTATAYGAFSRPGLE-(EDANS)-OH substrate addition measured after 2 hrs by FRET based assay (reference value: 100%); how it was run: as §1
[21] = molecular target: Signal peptidase I (Escherichia coli K-12) (UniProt P00803); assay: Inhibition of Escherichia coli type 1 signal peptidase lepB assessed as residual activity at 0.0006 uM preincubated for 10 mins followed by Dabcyl-VGGTATAYGAFSRPGLE-(EDANS)-OH substrate addition measured after 2 hrs by FRET based assay (reference value: 100%); how it was run: as §1

Signal peptidase I (Escherichia coli K-12), sequence (P00803 whole entry): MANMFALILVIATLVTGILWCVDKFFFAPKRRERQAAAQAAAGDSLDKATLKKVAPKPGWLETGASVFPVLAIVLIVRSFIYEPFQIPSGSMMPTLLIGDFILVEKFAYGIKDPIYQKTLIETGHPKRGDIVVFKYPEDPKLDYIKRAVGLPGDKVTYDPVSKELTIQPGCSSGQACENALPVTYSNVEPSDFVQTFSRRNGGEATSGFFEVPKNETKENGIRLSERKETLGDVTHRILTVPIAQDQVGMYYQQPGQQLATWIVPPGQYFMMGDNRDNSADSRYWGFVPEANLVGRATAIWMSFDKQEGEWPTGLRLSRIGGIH
Signal peptidase I, sequence (P00803 whole entry): as above

Row | Compound | hemolysis at 0.75 h, 100 µM [1] [%] | IC50 (Signal peptidase I) [nM] | MIC (Escherichia coli [2]) [µg/mL] | MIC (Escherichia coli [3]) [µg/mL] | MIC (Escherichia coli [4]) [µg/mL] | MIC (Pseudomonas aeruginosa [5]) [µg/mL] | MIC (Pseudomonas aeruginosa [6]) [µg/mL] | MIC (Klebsiella pneumoniae) [µg/mL] | IC50 (HepG2) [µM] | MIC (Acinetobacter baumannii) [µg/mL] | MIC (Staphylococcus aureus) [µg/mL] | Activity [7] [%] | Activity [8] [%] | Activity [9] [%] | Activity [10] [%] | Activity [11] [%] | Activity [12] [%] | Activity [13] [%] | Activity [14] [%] | Activity [15] [%] | other results
1 | CCCCCCc1ccc(-c2ccc(C(=O)N[C@@H](CCCN)C(=O)N[C@H](C(=O)N[C@@H](C)C(=O)N[C@H]3Cc4cn(nn4)CCN4C[C@@H]5OB(O[C@@H]5C4)[C@H](C)NC3=O)[C@@H](C)O)cc2)cc1 | 10.1 | 104 | 64 (≈ 73.5 µM) | 16 (≈ 18.4 µM) | 32 (≈ 36.7 µM) | > 64 | > 64 | 64 (≈ 73.5 µM) | 9.5 | 32 (≈ 36.7 µM) | 32 (≈ 36.7 µM) | 17.8 | 26.7 | 29.8 | 32.9 | 36.3 | 38.8 | 47.2 | 61.4 | 63.8 | Activity [16]: 71.3%; Activity [17]: 77.9%; Activity [18]: 77%; Activity [19]: 79.9%; Activity [20]: 80.6%; Activity [21]: 97.3%
2 | CCCCCCc1ccc(-c2ccc(C(=O)N[C@@H](CCCN)C(=O)N[C@H](C(=O)N[C@@H](C)C(=O)N[C@@H](CC(N)=O)C(=O)N[C@@H](C)B3OC4C[C@@H]5C[C@@H](C5(C)C)[C@]4(C)O3)[C@@H](C)O)cc2)cc1 (stereo partly drawn) ({Benzoyl(4-(4-hexylphenyl))}-[Orn]TAN-X1) | 11.7 | 17 | 8 (≈ 9.01 µM) | 2 (≈ 2.25 µM) | 0.5 (≈ 0.563 µM) | 64 (≈ 72.1 µM) | 32 (≈ 36 µM) | 2 (≈ 2.25 µM) | 11.7 | 4 (≈ 4.5 µM) | 0.025 (≈ 0.0282 µM) | 6.3 | 1.8 | -0.2 | 8.5 | -9.9 | 3.5 | -1.3 | 20.5 | 24.9 | Activity [16]: 42.9%; Activity [17]: 70.6%; Activity [18]: 87.3%; Activity [19]: 91.9%; Activity [20]: 98.6%; Activity [21]: 114%
3 | CCCCCCc1ccc(-c2ccc(C(=O)N[C@@H](CCCNC(=N)N)C(=O)N[C@H](C(=O)N[C@@H](C)C(=O)N[C@H]3Cc4cn(nn4)CCCN4C[C@@H]5OB(O[C@@H]5C4)[C@H](C)NC3=O)[C@@H](C)O)cc2)cc1 | 21 | 41 | 16 (≈ 17.3 µM) | 4 (≈ 4.32 µM) | 8 (≈ 8.63 µM) | > 64 | 32 (≈ 34.5 µM) | 16 (≈ 17.3 µM) | 2.4 | 16 (≈ 17.3 µM) | 16 (≈ 17.3 µM) | 22.9 | 27.7 | 32.8 | 35.7 | 36 | 39.1 | 41.7 | 46.5 | 76.8 | Activity [16]: 97.2%; Activity [17]: 101%; Activity [18]: 105%; Activity [19]: 102%; Activity [20]: 106%; Activity [21]: 108%
